# Laboratory results from ChEMBL document CHEMBL4052787, “Development of novel LP1-based analogues with enhanced delta opioid receptor profile” (Bioorg Med Chem, 2017).
# Calls of active or inactive are those of the source. The calls are words filed in the database; no cut-off is given here.
# Columns and labels:
# [1] = organism: Rattus norvegicus; assay: Ratio of Ki for DOR in rat brain membranes to Ki for MOR in rat brain membranes; assay type: cell membranes
# In short: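 Ratio of Ki values: DOR Ki (rat brain, [3H]-DPDPE, 2 nM) divided by MOR Ki (rat brain, [3H]-DAMGO, 1 nM), both from 45 min, 35 °C competition binding in 50 mM Tris-HCl pH 7.4.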
# [2] = Ratio of Ki for KOR in guinea pig brain membranes to Ki for MOR in rat brain membranes; assay type: cell membranes
# In short: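 Ratio of KOR Ki (guinea pig brain, 1 nM [3H]-(+)-U69,593, 30 min at 30 °C) to MOR Ki (rat brain, 1 nM [3H]-DAMGO, 45 min at 35 °C).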
# [3] = target: mu/kappa opioid receptor (Cavia porcellus, UniProt P41144+P97266); assay: Agonist activity at MOR/KOR in Dunkin-Hartley guinea pig ileum assessed as inhibition of electrically induced contractions after 5 mins
# In short: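 Guinea pig ileum longitudinal muscle/myenteric plexus strips from male guinea pigs (200–300 g), 2 g load. Transmural single pulses 0.1 Hz, 0.3 ms, 200 mA. After 60–90 min equilibration in Krebs, compounds added cumulatively, at least 5 min each. Percent inhibition of contraction; IC50 by linear regression of log concentration–effect curves, at least three trials.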
# [4] = Agonist activity at DOR in CD-1 mouse vasa deferentia assessed as inhibition of electrically induced contractions after 5 mins
# In short: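 Mouse vas deferens at 0.5 g tension; after equilibration, pulses 20 Hz, 0.5 ms, 1 s duration every 40 s. After 60 min equilibration in Krebs, cumulative compound additions, minimum 5 min apart. Contraction inhibition as percent of baseline; IC50 from linear regression of log concentration–effect curves, at least three trials.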
# [5] = target: Mu-type opioid receptor (Cavia porcellus) (UniProt P97266); assay: Antagonist activity at MOR in Dunkin-Hartley guinea pig ileum assessed as inhibition of electrically induced contractions after 5 mins by measuring ratio of IC50 for test compounds in presence and absence of NLX
# Mu-type opioid receptor (Cavia porcellus), sequence (P97266 whole entry): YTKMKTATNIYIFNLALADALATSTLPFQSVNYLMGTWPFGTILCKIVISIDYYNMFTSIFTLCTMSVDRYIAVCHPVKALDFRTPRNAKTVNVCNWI
# In short: (§1)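 Isolated tissue (ileum for MOR/KOR, vas deferens for DOR) pre-incubated with a 1 μM selective antagonist (NLX or NTI 20 min; norBNI 30 min), then agonist curves repeated. Ke from ratio of IC50 with and without antagonist, by single dose method. Mean ± SEM of four independent tissues.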
# [6] = target: Kappa-type opioid receptor (Cavia porcellus) (UniProt P41144); assay: Antagonist activity at KOR in Dunkin-Hartley guinea pig ileum assessed as inhibition of electrically induced contractions after 5 mins by measuring ratio of IC50 for test compounds in presence and absence of nBNI; in short: as §1
# Kappa-type opioid receptor (Cavia porcellus), sequence (P41144 whole entry): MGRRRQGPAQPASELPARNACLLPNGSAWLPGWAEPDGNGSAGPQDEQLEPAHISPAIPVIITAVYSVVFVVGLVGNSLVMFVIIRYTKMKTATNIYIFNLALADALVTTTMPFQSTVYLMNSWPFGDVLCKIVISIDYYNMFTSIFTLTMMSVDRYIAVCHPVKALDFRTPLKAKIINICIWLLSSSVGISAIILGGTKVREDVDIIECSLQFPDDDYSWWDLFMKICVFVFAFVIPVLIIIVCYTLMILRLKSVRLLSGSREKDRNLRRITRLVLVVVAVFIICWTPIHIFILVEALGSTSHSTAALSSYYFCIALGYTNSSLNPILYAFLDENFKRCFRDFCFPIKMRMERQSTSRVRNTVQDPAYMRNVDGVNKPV
# [7] = target: Mu-type opioid receptor (Rattus norvegicus, UniProt P33535); assay: Displacement of [3H]-DAMGO from MOR in rat brain membranes by liquid scintillation counting analysis; assay type: cell membranes, Membrane
# Mu-type opioid receptor, sequence (P33535 whole entry): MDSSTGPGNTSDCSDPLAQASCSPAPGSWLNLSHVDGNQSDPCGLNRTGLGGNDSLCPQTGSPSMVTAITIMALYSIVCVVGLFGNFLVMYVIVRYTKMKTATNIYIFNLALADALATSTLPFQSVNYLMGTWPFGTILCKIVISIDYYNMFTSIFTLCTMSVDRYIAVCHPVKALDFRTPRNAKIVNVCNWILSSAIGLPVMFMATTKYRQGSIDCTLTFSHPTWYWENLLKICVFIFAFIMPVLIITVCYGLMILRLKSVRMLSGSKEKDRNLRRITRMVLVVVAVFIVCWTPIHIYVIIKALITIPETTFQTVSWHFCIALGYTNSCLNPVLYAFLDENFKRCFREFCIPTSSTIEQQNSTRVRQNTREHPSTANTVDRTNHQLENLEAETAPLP
# In short: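 Rat brain membranes, 0.4 mg/ml protein, incubated 45 min at 35 °C with 1 nM [3H]-DAMGO in 50 mM Tris-HCl pH 7.4. Filtration on PEI-presoaked GF/B filters, scintillation counting. Ki calculated; three experiments, each in duplicate.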
# [8] = target: Delta-type opioid receptor (Rattus norvegicus, UniProt P33533); assay: Displacement of [3H]-DPDPE from DOR in rat brain membranes by liquid scintillation counting analysis; assay type: cell membranes, Membrane
# Delta-type opioid receptor, sequence (P33533 whole entry): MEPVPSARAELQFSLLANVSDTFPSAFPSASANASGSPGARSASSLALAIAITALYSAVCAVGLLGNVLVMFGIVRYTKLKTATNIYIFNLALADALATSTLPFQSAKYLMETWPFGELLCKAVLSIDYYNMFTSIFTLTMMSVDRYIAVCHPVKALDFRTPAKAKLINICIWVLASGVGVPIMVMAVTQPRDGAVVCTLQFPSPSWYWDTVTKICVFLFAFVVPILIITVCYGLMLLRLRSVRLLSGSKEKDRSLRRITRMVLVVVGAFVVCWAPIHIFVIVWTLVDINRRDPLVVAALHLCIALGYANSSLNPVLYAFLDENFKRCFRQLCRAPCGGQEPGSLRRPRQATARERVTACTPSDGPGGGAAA
# In short: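 Rat brain membranes at 0.5 mg/ml protein, 45 min at 35 °C with 2 nM [3H]-DPDPE in 50 mM Tris-HCl pH 7.4. Competitor range 10^-11 to 10^-5 M. Nonspecific binding with 10 μM naloxone. Filtered through PEI-soaked GF/B, scintillation counted. Ki derived; three separate experiments in duplicate.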
# [9] = target: Kappa-type opioid receptor (Cavia porcellus, UniProt P41144); assay: Displacement of [3H]-(+)-U69,593 from KOR in guinea pig brain membranes by liquid scintillation counting analysis; assay type: cell membranes, Membrane
# Kappa-type opioid receptor, sequence (P41144 whole entry): as the sequence (P41144 whole entry) above
# In short: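 Guinea pig brain membranes (0.5 mg/ml) incubated 30 min at 30 °C with 1 nM [3H]-(+)-U69,593. Compounds tested from 10^-11 to 10^-5 M. Nonspecific binding with 10 μM unlabeled naloxone. GF/B filtration, liquid scintillation counting. Ki calculated; means of three experiments, each in duplicate.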
# [10] = organism: Mus musculus; assay: Antagonist activity at DOR in CD-1 mouse vasa deferentia assessed as inhibition of electrically induced contractions after 5 mins by measuring ratio of IC50 for test compounds in presence and absence of […]; in short: as §1
# [11] = test system: Rattus norvegicus; assay: Antinociceptive activity in rat assessed as reduction in response to heat administered ip measured 240 mins post dose by tail-flick test; assay type: functional, organism-based
# [12] = organism: Rattus norvegicus; assay: Antinociceptive activity in rat assessed as reduction in response to heat pretreated with naloxone for 30 mins prior to compound treatment by tail-flick test; assay type: functional
# [13] = target: Kappa-type opioid receptor (Cavia porcellus) (UniProt P41144); assay: Potency index, ratio of LP1 Ki to compound Ki for KOR in guinea pig brain membranes; assay type: cell membranes; conditions: Membrane
# [14] = test system: Rattus norvegicus; assay: Antinociceptive activity in rat assessed as reduction in response to heat administered ip measured 60 mins post dose by tail-flick test; assay type: functional
# [15] = test system: Rattus norvegicus; assay: Antinociceptive activity in rat assessed as reduction in response to heat administered ip measured 45 to 180 mins post dose by tail-flick test; assay type: functional, organism-based
SMILES,Ratio Ki [1],Ratio Ki [2],IC50 [3] [nM],IC50 [4] [nM],Ke [5] [nM],Ke [6] [nM],Ki [7] [nM],Ki [8] [nM],Ki [9] [nM],Ke [10] [nM],Activity [11],Activity [12],Ratio Ki [13],Activity [14],Activity [15],ED50 ([14]; 1 h) [mg/kg]
C[C@H]1[C@H]2Cc3ccc(O)cc3[C@]1(C)CCN2CCC(=O)Nc1ccccc1,33.8,132,1.9,1240,2.3,10.8,–,–,–,–,–,–,–,–,–,–
C[C@H]1[C@H]2Cc3ccc(O)cc3[C@]1(C)CCN2C[C@@H](O)c1ccccc1,1.6,4.44,9.9,11.8,21,9,0.5,0.8,2.22,5.4,Dose-dependent effect,inactive,49,–,–,–
C[C@H]1[C@H]2Cc3ccc(O)cc3[C@]1(C)CCN2CC(C)(O)c1ccccc1 (stereo partly specified),2.66,0.17,194.4,794,–,–,60,160,10.5,–,–,–,10,–,–,–
C[C@H]1[C@H]2Cc3ccc(O)cc3[C@]1(C)CCN2C[C@H](O)c1ccccc1,3.88,2.95,49.2,10.8,35,20,2.47,9.6,7.3,4,Dose-dependent effect,inactive,15,–,–,–
CN1CC[C@]23c4c5ccc(O)c4O[C@H]2[C@@H](O)C=C[C@H]3[C@H]1C5,–,–,–,–,–,–,–,–,–,–,–,–,–,inactive,–,–
COC(CN1CC[C@@]2(C)c3cc(O)ccc3C[C@@H]1[C@@H]2C)c1ccccc1 (stereo partly specified),6.1,14.1,21.5,4.4,19,> 3000,1.08,6.6,15.2,3.9,Dose-dependent effect,inactive,7,–,Active,0.9
